Columns and labels:
[1] = Metabolic stability of the compound in baboon plasma assessed as unmetabolized parent fraction after 2 mins by HPLC analysis; format: ADME, cell-free; details: papio anubis, read-out: Stability
Procedure, shortened: (§1)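 Radiotracer given as an iv bolus to anesthetized baboons. Arterial blood was drawn at 2, 12, 30, 60, 90, 120, 150 and 180 min and centrifuged at 2000 rpm for 1 min. Plasma was mixed with acetonitrile, vortexed and spun at 14,000 rpm for 4 min. The supernatant was counted, then analysed by reversed-phase HPLC with radioactivity detection. Parent percentage was corrected for background and decay, with a QC standard run at the start and end.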

[2] = Tmax in baboon prefrontal cortex at 111 +/- 18 MBq, iv by PET analysis; format: ADME, organism-based; details: papio anubis, in vivo
Procedure, shortened: (§2)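 Two fasted male baboons were given ketamine (10 mg/kg im) and kept under 1.5–2.0% isoflurane, with core temperature held at 37 °C. Tracer in 10% ethanol/90% saline was given as an iv bolus, and 3-D emission data were acquired for 180 min. Regional time-activity curves came from regions of interest, with right and left regions averaged.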

[3] = Drug uptake in baboon insular cortex at 111 +/- 18 MBq, iv by PET analysis in presence of WAY100635; format: ADME, organism-based; details: papio anubis, in vivo
Procedure, shortened: (§3)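 Baboon PET run as for baseline: ketamine/isoflurane anesthesia, iv bolus of tracer, 180 min 3-D acquisition, right and left regions averaged. WAY100635 maleate (0.5 mg/kg iv in 12 mL saline) was given at 50–60 min after tracer injection as a chase/blocking challenge.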

[4] = Metabolic stability of the compound in baboon plasma assessed as unmetabolized parent fraction after 180 mins by HPLC analysis; format: ADME, cell-free; details: papio anubis, read-out: Stability; procedure, shortened: as §1
[5] = tested on: Nucleic Acid; assay: Ratio of drug level in prefrontal cortex to cerebellum in baboon at 111 +/- 18 MBq, iv after 175 mins by PET analysis; format: ADME, organism-based; details: papio anubis, in vivo
[6] = tested on: Plasma; assay: Binding to human plasma proteins
[7] = tested on: Papio anubis; assay: Drug metabolism in baboon at 111 +/- 18 MBq, iv after 2 to 180 mins; format: ADME, organism-based; details: in vivo; procedure, shortened: as §1
[8] = tested on: Nucleic Acid; assay: Ratio of drug level in insular cortex to cerebellum in baboon at 111 +/- 18 MBq, iv after 175 mins by PET analysis; format: ADME, organism-based; details: papio anubis, in vivo
[9] = tested on: Nucleic Acid; assay: Ratio of drug level in temporal cortex to cerebellum in baboon at 111 +/- 18 MBq, iv after 175 mins by PET analysis; format: ADME, organism-based; details: papio anubis, in vivo
[10] = Tmax in baboon amygdala at 111 +/- 18 MBq, iv by PET analysis; format: ADME, organism-based; details: papio anubis, in vivo; procedure, shortened: as §2
[11] = Drug uptake in baboon anterior cingulate at 111 +/- 18 MBq, iv by PET analysis in presence of WAY100635; format: ADME, organism-based; details: papio anubis, in vivo; procedure, shortened: as §3
[12] = Drug uptake in baboon prefrontal cortex at 111 +/- 18 MBq, iv by PET analysis in presence of WAY100635; format: ADME, organism-based; details: papio anubis, in vivo; procedure, shortened: as §3
[13] = tested on: Nucleic Acid; assay: Ratio of drug level in hippocampus to cerebellum in baboon at 111 +/- 18 MBq, iv after 175 mins by PET analysis; format: ADME, organism-based; details: papio anubis, in vivo
[14] = Drug uptake in baboon cingulate at 111 +/- 18 MBq, iv by PET analysis in presence of WAY100635; format: ADME, organism-based, Cingulate cortex; details: papio anubis, in vivo; procedure, shortened: as §3
[15] = Tmax in baboon insula cortex at 111 +/- 18 MBq, iv by PET analysis; format: ADME, organism-based; details: papio anubis, in vivo; procedure, shortened: as §2
[16] = Metabolic stability of the compound in baboon plasma assessed as unmetabolized parent fraction after 30 mins by HPLC analysis; format: ADME, cell-free; details: papio anubis, read-out: Stability; procedure, shortened: as §1
[17] = Tmax in baboon cerebellum at 111 +/- 18 MBq, iv by PET analysis; format: ADME, organism-based; details: papio anubis, in vivo; procedure, shortened: as §2
[18] = Drug uptake in baboon caudate at 111 +/- 18 MBq, iv by PET analysis in presence of WAY100635; format: ADME, organism-based; details: papio anubis, in vivo; procedure, shortened: as §3
[19] = tested on: Nucleic Acid; assay: Ratio of drug level in cingulate cortex to cerebellum in baboon at 111 +/- 18 MBq, iv after 175 mins by PET analysis; format: ADME, organism-based; details: papio anubis, in vivo
[20] = Metabolic stability of the compound in baboon plasma assessed as unmetabolized parent fraction after 90 mins by HPLC analysis; format: ADME, cell-free; details: papio anubis, read-out: Stability; procedure, shortened: as §1
[21] = tested on: Nucleic Acid; assay: Ratio of drug level in anterior cingulate cortex to cerebellum in baboon at 111 +/- 18 MBq, iv after 175 mins by PET analysis; format: ADME, organism-based; details: papio anubis, in vivo
[22] = Drug uptake in baboon amygdala at 111 +/- 18 MBq, iv by PET analysis in presence of WAY100635; format: ADME, organism-based; details: papio anubis, in vivo; procedure, shortened: as §3
[23] = Metabolic stability of the compound in baboon plasma assessed as unmetabolized parent fraction after 60 mins by HPLC analysis; format: ADME, cell-free; details: papio anubis, read-out: Stability; procedure, shortened: as §1
[24] = Drug uptake in baboon thalamus at 111 +/- 18 MBq, iv by PET analysis in presence of WAY100635; format: ADME, organism-based; details: papio anubis, in vivo; procedure, shortened: as §3
[25] = Drug uptake in baboon temporal cortex at 111 +/- 18 MBq, iv by PET analysis in presence of WAY100635; format: ADME, organism-based; details: papio anubis, in vivo; procedure, shortened: as §3
[26] = tested on: Nucleic Acid; assay: Ratio of drug level in dorsal raphe nucleus to cerebellum in baboon at 111 +/- 18 MBq, iv after 175 mins by PET analysis; format: ADME, organism-based; details: papio anubis, in vivo
[27] = tested on: Nucleic Acid; assay: Ratio of drug level in thalamus to cerebellum in baboon at 111 +/- 18 MBq, iv after 175 mins by PET analysis; format: ADME, organism-based; details: papio anubis, in vivo
[28] = Metabolic stability of the compound in baboon plasma assessed as unmetabolized parent fraction after 12 mins by HPLC analysis; format: ADME, cell-free; details: papio anubis, read-out: Stability; procedure, shortened: as §1
[29] = Metabolic stability of the compound in baboon plasma assessed as unmetabolized parent fraction after 150 mins by HPLC analysis; format: ADME, cell-free; details: papio anubis, read-out: Stability; procedure, shortened: as §1
[30] = Binding to baboon plasma proteins; details: papio anubis
[31] = Tmax in baboon cingulate cortex at 111 +/- 18 MBq, iv by PET analysis; format: ADME, organism-based; details: papio anubis, in vivo; procedure, shortened: as §2
[32] = Drug uptake in baboon hippocampus at 111 +/- 18 MBq, iv by PET analysis in presence of WAY100635; format: ADME, organism-based; details: papio anubis, in vivo; procedure, shortened: as §3
[33] = Drug uptake in baboon cerebellum at 111 +/- 18 MBq, iv by PET analysis in presence of WAY100635; format: ADME, organism-based; details: papio anubis, in vivo; procedure, shortened: as §3
[34] = Metabolic stability of the compound in baboon plasma assessed as unmetabolized parent fraction after 120 mins by HPLC analysis; format: ADME, cell-free; details: papio anubis, read-out: Stability; procedure, shortened: as §1
[35] = tested on: Nucleic Acid; assay: Ratio of drug level in amygdala to cerebellum in baboon at 111 +/- 18 MBq, iv after 175 mins by PET analysis; format: ADME, organism-based; details: papio anubis, in vivo
[36] = Tmax in baboon hippocampus at 111 +/- 18 MBq, iv by PET analysis; format: ADME, organism-based; details: papio anubis, in vivo; procedure, shortened: as §2
[37] = Tmax in baboon striatum at 111 +/- 18 MBq, iv by PET analysis; format: ADME, organism-based; details: papio anubis, in vivo
Procedure, shortened: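 Baseline PET in two fasted male baboons on an ECAT EXACT HR+ scanner. Animals were immobilized with ketamine (10 mg/kg im), kept on 1.5–2.0% isoflurane via endotracheal tube, held at 37 °C core temperature, and hydrated with 0.9% NaCl. Radiotracer in 10% ethanol/saline was given as an iv bolus. Emission was recorded for 180 min in 3-D mode. Region time-activity curves used right/left averaged ROIs.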

SMILES: Cn1c(=O)cnn(CCCCN2CCN(c3ccccc3OCC[18F])CC2)c1=O
- remaining at 2 min [1]: 98%
- Tmax [2]: 3 min
- Drug uptake [3]: Active
- remaining at 3 h [4]: 18%
- Ratio [5]: 1.8
- plasma protein binding [6]: 11.5%
- Drug metabolism [7]: Active
- Ratio [8]: 2.3
- Ratio [9]: 2
- Tmax [10]: 3 min
- Drug uptake [11]: Active
- Drug uptake [12]: Active
- Ratio [13]: 4
- Drug uptake [14]: Active
- Tmax [15]: 3 min
- remaining at 0.5 h [16]: 51%
- Tmax [17]: 3 min
- Drug uptake [18]: Active
- Ratio [19]: 1.8
- remaining at 1.5 h [20]: 32.5%
- Ratio [21]: 2.5
- Drug uptake [22]: Active
- remaining at 1 h [23]: 37%
- Drug uptake [24]: Active
- Drug uptake [25]: Active
- Ratio [26]: 1.75
- Ratio [27]: 2
- remaining at 0.2 h [28]: 74%
- remaining at 2.5 h [29]: 21.5%
- plasma protein binding [30]: 35%
- Tmax [31]: 3 min
- Drug uptake [32]: Active
- Drug uptake [33]: Active
- remaining at 2 h [34]: 23.5%
- Ratio [35]: 2.4
- Tmax [36]: 3 min
- Tmax [37]: 3 min
